ChEMBL document CHEMBL1156017, “alpha-Tocopheryl succinate as a scaffold to develop potent inhibitors of breast cancer cell adhesion” (J Med Chem, 2009)
Each block holds one molecule with its values, some of them ahead of it. Active and inactive are the calls of the source. No cut-off for these calls is given here.

Experiments:
[1] = system: 4T1; experiment: Inhibition of mouse 4T1 cells adhesion to gelatinous matrix protein-coated surface after 60 mins by ELISA; type: functional, cell-based; details: for IC50: 4T1, 1 h
[2] = system: MCF7; experiment: Inhibition of human MCF7 cells adhesion to gelatinous matrix protein-coated surface after 60 mins by ELISA; type: functional, cell-based
Method in brief: (§1)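 Wells coated with 12% (v/v) Matrigel for 1 h at 37°C, washed with 0.1% BSA RPMI, then blocked 60 min with 0.5% BSA RPMI. Cells pretreated with agents for 60 min at 37°C, then seeded at 2 × 10^4/well and allowed to adhere 30 min. Washed, formalin fixed, crystal violet stained, solubilized in 2% SDS, absorbance at 570 nm. Ratios compare IC50 values across cell lines.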

[3] = system: SK-BR-3; experiment: Inhibition of human SK-BR-3 cells adhesion to gelatinous matrix protein-coated surface after 60 mins by ELISA; type: functional, cell-based; method in brief: as §1
[4] = system: 4T1; experiment: Cytotoxicity against mouse 4T1 cells after 24 hrs by MTT assay; type: cell-based; details: for IC50: Mus musculus, 4T1, 24 h; for Activity: mouse, 4t1, 24 h
Method in brief: (§2)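 MTT viability, six replicates. Cells seeded at 6000 per well in 10% FBS RPMI 1640 for 24 h, then exposed to agents at the indicated concentrations in 2% FBS RPMI 1640. DMSO-matched vehicle controls. MTT at 0.5 mg/ml in 10% FBS medium for 2 h at 37°C. Formazan dissolved in DMSO, A570 read.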

[5] = Cytotoxicity against human MCF10A cells after 24 hrs by MTT assay; type: cell-based, MCF-10A; details: for IC50: Homo sapiens, MCF-10A; for Activity: human, mcf-10a; method in brief: as §2
[6] = system: 4T1; experiment: Inhibition of mouse 4T1 cells metastasis at 5 uM after 30 mins by Boyden chamber assay; type: functional, cell-based
Method in brief: (§3)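 Transwell migration (12-μm pore). 5 × 10^4 cells in 0.2% FBS RPMI with agent in the upper insert for 30 min at 37°C, then moved to a well with 10% FBS RPMI for 24 h. Crystal violet stained. Migrated and non-migrated cells eluted with methanol separately, A570 read. % migration computed after background subtraction, expressed relative to vehicle (100%).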

[7] = biological target: Focal adhesion kinase 1 (Mus musculus) (UniProt P34152); experiment: Induction of FAK degradation in mouse 4T1 cells at 5 uM after 1 hr by Western blotting; type: cell-based
Chain of Focal adhesion kinase 1 (Mus musculus) (P34152 whole entry): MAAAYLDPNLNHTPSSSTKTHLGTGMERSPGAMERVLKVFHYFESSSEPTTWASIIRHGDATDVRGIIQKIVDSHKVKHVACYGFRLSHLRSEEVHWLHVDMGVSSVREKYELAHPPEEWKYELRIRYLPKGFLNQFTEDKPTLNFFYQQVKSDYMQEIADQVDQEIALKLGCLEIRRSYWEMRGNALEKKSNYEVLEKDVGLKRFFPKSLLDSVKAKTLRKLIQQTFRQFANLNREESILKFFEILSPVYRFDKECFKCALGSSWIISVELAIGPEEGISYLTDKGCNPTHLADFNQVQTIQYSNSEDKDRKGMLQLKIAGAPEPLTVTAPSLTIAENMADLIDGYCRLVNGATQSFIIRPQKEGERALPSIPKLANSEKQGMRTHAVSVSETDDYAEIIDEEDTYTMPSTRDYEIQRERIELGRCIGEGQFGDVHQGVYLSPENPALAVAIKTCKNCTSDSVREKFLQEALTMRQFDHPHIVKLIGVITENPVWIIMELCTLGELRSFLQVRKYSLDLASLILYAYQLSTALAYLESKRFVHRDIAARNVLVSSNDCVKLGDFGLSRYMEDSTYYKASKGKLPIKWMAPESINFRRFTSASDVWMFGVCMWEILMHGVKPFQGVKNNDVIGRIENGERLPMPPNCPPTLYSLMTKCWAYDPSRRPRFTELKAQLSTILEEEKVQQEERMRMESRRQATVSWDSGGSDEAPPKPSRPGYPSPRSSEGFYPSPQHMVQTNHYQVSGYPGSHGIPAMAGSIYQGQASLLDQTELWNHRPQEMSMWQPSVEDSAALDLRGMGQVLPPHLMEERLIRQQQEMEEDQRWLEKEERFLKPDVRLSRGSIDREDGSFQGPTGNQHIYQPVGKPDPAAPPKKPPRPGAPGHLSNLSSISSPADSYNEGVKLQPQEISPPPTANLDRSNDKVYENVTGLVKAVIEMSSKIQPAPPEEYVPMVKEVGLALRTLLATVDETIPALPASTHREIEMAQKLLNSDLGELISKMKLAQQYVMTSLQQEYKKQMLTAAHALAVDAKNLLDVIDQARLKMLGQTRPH

[8] = system: 4T1; experiment: Effect on actin cytoskeletal structure in mouse 4T1 cells assessed as rapid loss of F-actin fiber-associated detachment from neighbouring cells at 10 uM after 4 hrs by immunocytochemistry; type: functional, cell-based
[9] = system: 4T1; experiment: Inhibition of mouse 4T1 cells adhesion to gelatinous matrix protein-coated surface at 10 uM after 60 mins by ELISA; type: functional; details: 4T1, 1 h
[10] = system: MCF7; experiment: Inhibition of human MCF7 cells adhesion to gelatinous matrix protein-coated surface at 100 uM after 60 mins by ELISA; type: functional, cell-based; method in brief: as §1
[11] = system: SK-BR-3; experiment: Inhibition of human SK-BR-3 cells adhesion to gelatinous matrix protein-coated surface at 100 uM after 60 mins by ELISA; type: functional, cell-based; method in brief: as §1
[12] = system: 4T1; experiment: Inhibition of mouse 4T1 cells adhesion to collagen 4 at 5 to 100 uM after 60 mins by ELISA; type: functional, cell-based
Method in brief: (§4)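 Wells coated 1 h at 37°C with 2 μg/ml vitronectin or 10 μg/ml collagen IV, fibronectin or laminin. Washed with 0.1% BSA RPMI, blocked 60 min with 0.5% BSA RPMI. 4T1 cells pretreated with agents for 60 min at 37°C, then 2 × 10^4 cells/well allowed to adhere 30 min. Nonadherent cells washed off. Formalin fixed, 0.5% crystal violet stained, dissolved in 2% SDS, A570 read.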

[13] = system: 4T1; experiment: Inhibition of mouse 4T1 cells adhesion to fibronectin at 5 to 100 uM after 60 mins by ELISA; type: functional, cell-based; method in brief: as §4
[14] = system: 4T1; experiment: Inhibition of mouse 4T1 cells adhesion to laminin at 5 to 100 uM after 60 mins by ELISA; type: functional, cell-based; method in brief: as §4
[15] = system: 4T1; experiment: Inhibition of mouse 4T1 cells adhesion to vitronectin at 5 to 100 uM after 60 mins by ELISA; type: functional, cell-based; method in brief: as §4
[16] = system: 4T1; experiment: Inhibition of mouse 4T1 cells metastasis at 50 uM after 30 mins by Boyden chamber assay; type: functional, cell-based; method in brief: as §3
[17] = system: 4T1; experiment: Effect on actin cytoskeletal structure in mouse 4T1 cells assessed as rapid dissolution of actin stress fibers at 50 uM after 4 hrs by immunocytochemistry; type: functional, cell-based
[18] = system: 4T1; experiment: Effect on actin cytoskeletal structure in mouse 4T1 cells assessed as rapid loss of F-actin fiber-associated detachment from neighbouring cells at 5 uM after 4 hrs by immunocytochemistry; type: functional, cell-based
[19] = system: MCF7; experiment: Ratio of IC50 for inhibition of human MCF7 cells adhesion to gelatinous matrix protein-coated surface to IC50 for mouse 4T1 cells adhesion to gelatinous matrix protein-coated surface; type: functional; method in brief: as §1
[20] = system: SK-BR-3; experiment: Ratio of IC50 for inhibition of human SK-BR-3 cells adhesion to gelatinous matrix protein-coated surface to IC50 for mouse 4T1 cells adhesion to gelatinous matrix protein-coated surface; type: functional; method in brief: as §1
[21] = system: 4T1; experiment: Inhibition of mouse 4T1 cells adhesion to collagen 4 at 0.5 to => 1 uM after 60 mins by ELISA; type: functional, cell-based; method in brief: as §4
[22] = system: 4T1; experiment: Inhibition of mouse 4T1 cells adhesion to fibronectin at 0.5 to => 1 uM after 60 mins by ELISA; type: functional, cell-based; method in brief: as §4
[23] = system: 4T1; experiment: Inhibition of mouse 4T1 cells adhesion to laminin at 0.5 to => 1 uM after 60 mins by ELISA; type: functional, cell-based; method in brief: as §4
[24] = system: 4T1; experiment: Inhibition of mouse 4T1 cells adhesion to vitronectin at 0.5 to => 1 uM after 60 mins by ELISA; type: functional, cell-based; method in brief: as §4
[25] = system: 4T1; experiment: Inhibition of mouse 4T1 cells adhesion to collagen 4 at after 60 mins by ELISA; type: functional, cell-based; method in brief: as §4
[26] = system: 4T1; experiment: Inhibition of mouse 4T1 cells adhesion to fibronectin at after 60 mins by ELISA; type: functional, cell-based; method in brief: as §4
[27] = system: 4T1; experiment: Inhibition of mouse 4T1 cells adhesion to laminin at after 60 mins by ELISA; type: functional, cell-based; method in brief: as §4
[28] = system: 4T1; experiment: Inhibition of mouse 4T1 cells adhesion to vitronectin at after 60 mins by ELISA; type: functional, cell-based; method in brief: as §4
[29] = system: 4T1; experiment: Effect on actin cytoskeletal structure in mouse 4T1 cells assessed as rapid dissolution of actin stress fibers at 5 uM after 4 hrs by immunocytochemistry; type: functional, cell-based
[30] = system: 4T1; experiment: Effect on actin cytoskeletal structure in mouse 4T1 cells assessed as impairment of lamellipodia formation at 5 uM after 4 hrs by immunocytochemistry; type: functional, cell-based
[31] = system: 4T1; experiment: Effect on actin cytoskeletal structure in mouse 4T1 cells assessed as rapid dissolution of F-actin fiber-associated reduction in fluorescent intensity at 5 uM after 4 hrs by immunocytochemistry relative to DMSO; type: functional; design: scale not given: the % may be the effect or the level left
[32] = system: 4T1; experiment: Effect on actin cytoskeletal structure in mouse 4T1 cells assessed as increase in accumulation of small vesicles surrounding nucleus and endoplasmic reticulum at 5 uM after 4 hrs by immunocytochemistry relative to DMSO; type: functional, cell-based
[33] = biological target: Focal adhesion kinase 1 (Mus musculus) (UniProt P34152); experiment: Induction of FAK degradation in mouse 4T1 cells at 5 uM after 1 hr by Western blotting
[34] = system: 4T1; experiment: Effect on actin cytoskeletal structure in mouse 4T1 cells assessed as rapid dissolution of actin stress fibers at 10 uM after 4 hrs by immunocytochemistry; type: functional, cell-based
[35] = system: 4T1; experiment: Effect on actin cytoskeletal structure in mouse 4T1 cells assessed as impairment of lamellipodia formation at 10 uM after 4 hrs by immunocytochemistry; type: functional, cell-based
[36] = system: 4T1; experiment: Effect on actin cytoskeletal structure in mouse 4T1 cells assessed as rapid dissolution of F-actin fiber-associated reduction in fluorescent intensity at 10 uM after 4 hrs by immunocytochemistry relative to DMSO; type: functional; design: scale not given: the % may be the effect or the level left
[37] = system: 4T1; experiment: Effect on actin cytoskeletal structure in mouse 4T1 cells assessed as increase in accumulation of small vesicles surrounding nucleus and endoplasmic reticulum at 10 uM after 4 hrs by immunocytochemistry relative to DMSO; type: functional, cell-based

Compound: Cc1c(C)c2c(c(C)c1OC(=O)CCC(=O)O)CC[C@@](C)(CCC[C@H](C)CCC[C@H](C)CCCC(C)C)O2 [(+)-ALPHA-TOCOPHERYL SUCCINATE]
Activity [8]: inactive | inhibition [1]: Dose-dependent effect | IC50 [1]: 10000 nM | inhibition at 10 µM [9]: 50% | inhibition [3]: Dose-dependent effect | inhibition [10]: inactive | inhibition [11]: inactive | inhibition [12]: Active | inhibition [13]: Active | inhibition [14]: Active | inhibition [15]: Active | inhibition [16]: inactive | Activity [17]: inactive | Activity [7]: inactive

Compound: Cc1c(C)c2c(c(C)c1OCC(=O)O)CC[C@](C)(CCCC(C)CCCC(C)C)O2 (stereo partly drawn)
inhibition [1]: Dose-dependent effect | IC50 [1]: 2000 nM | inhibition [2]: Dose-dependent effect | inhibition [3]: Dose-dependent effect | IC50 [4]: > 10 µM | Activity [4]: Dose-dependent effect | Activity [5]: Dose-dependent effect | inhibition [6]: Active | Activity [34]: Active | Activity [35]: Active | Activity [36]: 70% | Activity [37]: Active | Activity [7]: Active

Compound: Cc1c(C)c2c(c(C)c1OC(=O)CCC(=O)O)CC[C@](C)(CCCC(C)CCCC(C)C)O2 (stereo partly drawn)
inhibition [1]: Dose-dependent effect | IC50 [1]: 2500 nM | inhibition [2]: Dose-dependent effect | inhibition [3]: Dose-dependent effect | IC50 [4]: > 10 µM | Activity [4]: Dose-dependent effect | Activity [5]: Dose-dependent effect | inhibition [6]: inactive | Activity [7]: inactive

Molecules with a lower IC50 [1], results first:

IC50 [1]: 1300 nM | Activity [7]: Active
Compound: Cc1c(C)c2c(c(C)c1OC(=O)CCC(=O)O)CC[C@](C)(/C=C/CC(C)CCCC(C)C)O2 (stereo partly drawn)
inhibition [1]: Dose-dependent effect | inhibition [2]: Dose-dependent effect | inhibition [3]: Dose-dependent effect | IC50 [4]: > 10 µM | Activity [4]: Dose-dependent effect | IC50 [5]: 23 µM | Activity [5]: Dose-dependent effect | inhibition [6]: Active

IC50 [1]: 600 nM | IC50 ([2]; MCF7, 1 h): 2000 nM | IC50 ([3]; SK-BR-3, 1 h): 2000 nM | Activity [33]: Active
Compound: Cc1c(C)c2c(c(C)c1OCC(=O)O)CC[C@](C)(/C=C/CC(C)CCCC(C)C)O2 (stereo partly drawn)
Activity [18]: Active | inhibition [1]: Dose-dependent effect | inhibition [2]: Dose-dependent effect | inhibition [3]: Dose-dependent effect | Ratio IC50 [19]: 3.3 | Ratio IC50 [20]: 3.3 | IC50 [4]: > 10 µM | Activity [4]: Dose-dependent effect | IC50 [5]: 23 µM | Activity [5]: Dose-dependent effect | inhibition [21]: Active | inhibition [22]: Active | inhibition [23]: Active | inhibition [24]: Active | inhibition [6]: Active | inhibition [25]: Dose-dependent effect | inhibition [26]: Dose-dependent effect | inhibition [27]: Dose-dependent effect | inhibition [28]: Dose-dependent effect | Activity [29]: Active | Activity [30]: Active | Activity [31]: 84% | Activity [32]: Active
